# Assay results reported in article PMC6656587 (Bioorganic chemistry, 2019).
# What was measured:
# PAM212 keratinocytes = experiment: PAM212 keratinocyte growth inhibition with UVA light; assay type: cell-based, mouse; details: plus UVA light
# [1] = tested on: MCF-7 breast carcinoma cell line; details: read-out: IC50, phototoxicity; cited from earlier work
# [2] = known measured logP used in the discussion; ref not given; cited from earlier work
# [3] = Solubility maximum under the assay's conditions; assay type: physicochemical; details: 37 °C, plasma or biological fluid, kinetic from dmso stock
# plasmid pZeoSV DNA = experiment: Plasmid DNA nicking and unwinding assay with UVA light; assay type: biochemical; details: for Percentage of nicked plasmid: neutral agarose gels
# Outline: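 pZeoSV plasmid (75 ng per 10 μL) in TE buffer (10 mM Tris–HCl, 1 mM EDTA, pH 8), with test compound added from a 100× DMSO concentrate. UVA (320–400 nm) was given as for the cell cultures: 2.4 mW/cm2, 1.28 J/cm2. Aliquots taken before and after UVA were run on 1.2% neutral (Tris-acetate-EDTA) or alkaline agarose and stained with ethidium bromide. Percent nicked plasmid came from band image analysis.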
structure (smiles),measurement,setting,value
"O=c1ccc2ccc(O)cc2o1 [Compound 1, umbelliferone]",photo-activity on keratinocyte growth (in words),PAM212 keratinocytes,no activity
same,IC50,[1],476 µM
"Cc1cc(=O)oc2c(C)c(O)ccc12 [Compound 12, 4,8-dimethyl-7-hydroxycoumarin]",logP,[2],2.1
"Cc1cc(=O)oc2c(C)c(O)c([N+](=O)[O-])cc12 [Compound 18, 4,8-dimethyl-6-nitro-7-hydroxycoumarin]",solubility,[3],100 µM
same,photo-activity on keratinocyte growth (in words),PAM212 keratinocytes,no photocytotoxicity
"Cc1c(O)ccc2c(C(F)(F)F)cc(=O)oc12 [Compound 37, 4-trifluoromethyl-8-methyl-7-hydroxycoumarin]",photo-activity on keratinocyte growth (in words),PAM212 keratinocytes,inactive
"O=c1cc(C(F)(F)F)c2ccc(O)cc2o1 [Compound 47, 4-trifluoromethyl-7-hydroxycoumarin]",photo-activity on keratinocyte growth (in words),PAM212 keratinocytes,inactive
"C=CCOc1ccc2c(C)c(Br)c(=O)oc2c1C [Compound 58, 4,8-dimethyl-3-bromo-7-allyloxycoumarin]",Percentage of nicked plasmid,plasmid pZeoSV DNA; 1 μM coumarin plus UVA light,3.2%
same,Percentage of nicked plasmid,plasmid pZeoSV DNA; 10 μM coumarin plus UVA light,12.0%
same,Percentage of nicked plasmid,plasmid pZeoSV DNA; 100 μM coumarin plus UVA light,20.2%
same,effect on plasmid DNA (in words),"plasmid pZeoSV DNA; plus UVA light, neutral gels",concentration-dependent alteration in migration
"Cc1c(F)c(=O)oc2c(C)c(O)ccc12 [Compound 68, 3-fluoro-4,8-dimethyl-7-hydroxycoumarin]",photo-activity on keratinocyte growth (in words),PAM212 keratinocytes,no activity
"Cc1c(I)c(=O)oc2c(C)c(O)ccc12 [Compound 71, 3-Iodo-4,8-dimethyl-7-hydroxycoumarin]",Percentage of nicked plasmid,plasmid pZeoSV DNA; 1 μM coumarin plus UVA light,6.8%
same,Percentage of nicked plasmid,plasmid pZeoSV DNA; 10 μM coumarin plus UVA light,80.2%
same,Percentage of nicked plasmid,plasmid pZeoSV DNA; 100 μM coumarin plus UVA light,98.6%
same,linearization of the plasmid compared to the 7-allyloxy ethers 14 and 58,plasmid pZeoSV DNA; plus UVA light,nearly five times greater linearization
same,effect on plasmid DNA (in words),"plasmid pZeoSV DNA; plus UVA light, alkaline gels",Generally similar results
same,effect on plasmid DNA (in words),"plasmid pZeoSV DNA; plus UVA light, neutral gels",concentration-dependent alteration in migration
